Laboratory results from ChEMBL document CHEMBL2346629, “Discovery and characterization of novel allosteric FAK inhibitors” (Eur J Med Chem, 2013).

Key:
[1] = molecular target: Serine/threonine-protein kinase MARK2 (Homo sapiens) (UniProt Q7KZI7); experiment: Inhibition of MARK2 (unknown origin) using [gamma-33P]ATP assessed as residual activity at 3 uM
Summary of the method: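 Contract radiometric panel screen of 288 kinases (261 wild-type, 27 mutant). Inhibition was read by [gamma-33P]ATP radioactivity incorporation.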

[2] = molecular target: Cyclin-dependent kinase 1/cyclin B1 (Homo sapiens) (UniProt P06493+P14635); experiment: Inhibition of CDK1/cyclinB (unknown origin) using [gamma-33P]ATP assessed as residual activity at 3 uM; assay type: protein-complex assay
Summary of the method: (§1)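 Radiometric profiling across 288 kinases (261 wild-type, 27 mutant), run as an outsourced service. Inhibition read out as [gamma-33P]ATP incorporation into substrate.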

[3] = molecular target: Tyrosine-protein kinase Lck (Homo sapiens) (UniProt P06239); experiment: Inhibition of LCK (unknown origin) using [gamma-33P]ATP assessed as residual activity at 3 uM
Summary of the method: (§2)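 Radiometric kinase profiling service covering 288 kinases (261 wild-type, 27 mutant). Inhibition was read as incorporation from [γ-³³P]ATP.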

[4] = molecular target: Ephrin type-B receptor 3 (Homo sapiens) (UniProt P54753); experiment: Inhibition of EPHB3 (unknown origin) using [gamma-33P]ATP assessed as residual activity at 3 uM
Summary of the method: (§3)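 Reaction Biology HotSpot radiometric profiling panel of 288 kinases (261 wild-type, 27 mutant). Kinase activity was read out by incorporation of [γ-33P]ATP.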

[5] = molecular target: Tyrosine-protein kinase HCK (Homo sapiens) (UniProt P08631); experiment: Inhibition of HCK (unknown origin) using [gamma-33P]ATP assessed as residual activity at 3 uM; summary of the method: as §2
[6] = molecular target: Homeodomain-interacting protein kinase 4 (Homo sapiens) (UniProt Q8NE63); experiment: Inhibition of HIPK4 (unknown origin) using [gamma-33P]ATP assessed as residual activity at 3 uM; summary of the method: as §2
[7] = molecular target: Death-associated protein kinase 2 (Homo sapiens) (UniProt Q9UIK4); experiment: Inhibition of DAPK2 (unknown origin) using [gamma-33P]ATP assessed as residual activity at 3 uM; summary of the method: as §3
[8] = molecular target: Homeodomain-interacting protein kinase 1 (Homo sapiens) (UniProt Q86Z02); experiment: Inhibition of HIPK1 (unknown origin) using [gamma-33P]ATP assessed as residual activity at 3 uM; summary of the method: as §2
[9] = molecular target: Ribosomal protein S6 kinase alpha-6 (Homo sapiens) (UniProt Q9UK32); experiment: Inhibition of RSK4 (unknown origin) using [gamma-33P]ATP assessed as residual activity at 3 uM
[10] = molecular target: Insulin-like growth factor 1 receptor (Homo sapiens) (UniProt P08069); experiment: Inhibition of IGF-1R (unknown origin) using [gamma-33P]ATP assessed as residual activity at 3 uM; summary of the method: as §2
[11] = molecular target: Dual specificity protein kinase CLK3 (Homo sapiens) (UniProt P49761); experiment: Inhibition of CLK3 (unknown origin) using [gamma-33P]ATP assessed as residual activity at 3 uM; summary of the method: as §3
[12] = molecular target: Tyrosine-protein kinase ITK/TSK (Homo sapiens) (UniProt Q08881); experiment: Inhibition of ITK (unknown origin) using [gamma-33P]ATP assessed as residual activity at 3 uM; summary of the method: as §2
[13] = molecular target: CDK9/Cyclin K (Homo sapiens) (UniProt P50750+O75909); experiment: Inhibition of CDK9/cyclin K (unknown origin) using [gamma-33P]ATP assessed as residual activity at 3 uM; assay type: protein-complex assay; summary of the method: as §1
[14] = molecular target: Serine/threonine-protein kinase 33 (Homo sapiens) (UniProt Q9BYT3); experiment: Inhibition of STK33 (unknown origin) using [gamma-33P]ATP assessed as residual activity at 3 uM
[15] = molecular target: Mitogen-activated protein kinase 3 (Homo sapiens) (UniProt P27361); experiment: Inhibition of ERK1 (unknown origin) using [gamma-33P]ATP assessed as residual activity at 3 uM; summary of the method: as §3
[16] = molecular target: Serine/threonine-protein kinase BRSK1 (Homo sapiens) (UniProt Q8TDC3); experiment: Inhibition of BRSK1 (unknown origin) using [gamma-33P]ATP assessed as residual activity at 3 uM; summary of the method: as §1
[17] = molecular target: Serine/threonine-protein kinase Nek3 (Homo sapiens) (UniProt P51956); experiment: Inhibition of NEK3 (unknown origin) using [gamma-33P]ATP assessed as residual activity at 3 uM
[18] = test system: Epidermal growth factor receptor (Homo sapiens), P00533 [T790M]; experiment: Inhibition of EGFR T790M mutant (unknown origin) using [gamma-33P]ATP assessed as residual activity at 3 uM; assay type: protein assay; summary of the method: as §3
[19] = molecular target: Cyclin-dependent kinase 4/cyclin D1 (Homo sapiens) (UniProt P11802+P24385); experiment: Inhibition of CDK4/cyclinD1 (unknown origin) using [gamma-33P]ATP assessed as residual activity at 3 uM; assay type: protein-complex assay; summary of the method: as §1
[20] = molecular target: Calcium/calmodulin-dependent protein kinase type 1 (Homo sapiens) (UniProt Q14012); experiment: Inhibition of CAMK1a (unknown origin) using [gamma-33P]ATP assessed as residual activity at 3 uM; summary of the method: as §1
[21] = molecular target: Ephrin type-A receptor 1 (Homo sapiens) (UniProt P21709); experiment: Inhibition of EPHA1 (unknown origin) using [gamma-33P]ATP assessed as residual activity at 3 uM; summary of the method: as §3
[22] = molecular target: CDK3/cyclin E (Homo sapiens) (UniProt P24864+O96020+Q00526); experiment: Inhibition of CDK3/cyclinE (unknown origin) using [gamma-33P]ATP assessed as residual activity at 3 uM; assay type: protein-complex assay; summary of the method: as §1
[23] = molecular target: Cyclin-dependent kinase 5/CDK5 activator 1 (Homo sapiens) (UniProt Q00535+Q15078); experiment: Inhibition of CDK5/p25 (unknown origin) using [gamma-33P]ATP assessed as residual activity at 3 uM; assay type: protein-complex assay; summary of the method: as §1
[24] = molecular target: Mitogen-activated protein kinase kinase kinase kinase 2 (Homo sapiens) (UniProt Q12851); experiment: Inhibition of GCK (unknown origin) using [gamma-33P]ATP assessed as residual activity at 3 uM
[25] = molecular target: Dual specificity tyrosine-phosphorylation-regulated kinase 1B (Homo sapiens) (UniProt Q9Y463); experiment: Inhibition of DYRK1B (unknown origin) using [gamma-33P]ATP assessed as residual activity at 3 uM; summary of the method: as §3
[26] = molecular target: Serine/threonine-protein kinase TBK1 (Homo sapiens) (UniProt Q9UHD2); experiment: Inhibition of TBK1 (unknown origin) using [gamma-33P]ATP assessed as residual activity at 3 uM
[27] = molecular target: Serine/threonine-protein kinase 26 (Homo sapiens) (UniProt Q9P289); experiment: Inhibition of MST4 (unknown origin) using [gamma-33P]ATP assessed as residual activity at 3 uM
[28] = molecular target: Protein kinase C zeta type (Homo sapiens) (UniProt Q05513); experiment: Inhibition of PKCzeta (unknown origin) using [gamma-33P]ATP assessed as residual activity at 3 uM
[29] = molecular target: Receptor tyrosine-protein kinase erbB-4 (Homo sapiens) (UniProt Q15303); experiment: Inhibition of ErbB4 (unknown origin) using [gamma-33P]ATP assessed as residual activity at 3 uM; summary of the method: as §3
[30] = molecular target: Ephrin type-A receptor 5 (Homo sapiens) (UniProt P54756); experiment: Inhibition of EPHA5 (unknown origin) using [gamma-33P]ATP assessed as residual activity at 3 uM; summary of the method: as §3
[31] = molecular target: Vascular endothelial growth factor receptor 2 (Homo sapiens) (UniProt P35968); experiment: Inhibition of KDR (unknown origin) using [gamma-33P]ATP assessed as residual activity at 3 uM; summary of the method: as §2
Chain of Vascular endothelial growth factor receptor 2 (Homo sapiens) (P35968 whole entry): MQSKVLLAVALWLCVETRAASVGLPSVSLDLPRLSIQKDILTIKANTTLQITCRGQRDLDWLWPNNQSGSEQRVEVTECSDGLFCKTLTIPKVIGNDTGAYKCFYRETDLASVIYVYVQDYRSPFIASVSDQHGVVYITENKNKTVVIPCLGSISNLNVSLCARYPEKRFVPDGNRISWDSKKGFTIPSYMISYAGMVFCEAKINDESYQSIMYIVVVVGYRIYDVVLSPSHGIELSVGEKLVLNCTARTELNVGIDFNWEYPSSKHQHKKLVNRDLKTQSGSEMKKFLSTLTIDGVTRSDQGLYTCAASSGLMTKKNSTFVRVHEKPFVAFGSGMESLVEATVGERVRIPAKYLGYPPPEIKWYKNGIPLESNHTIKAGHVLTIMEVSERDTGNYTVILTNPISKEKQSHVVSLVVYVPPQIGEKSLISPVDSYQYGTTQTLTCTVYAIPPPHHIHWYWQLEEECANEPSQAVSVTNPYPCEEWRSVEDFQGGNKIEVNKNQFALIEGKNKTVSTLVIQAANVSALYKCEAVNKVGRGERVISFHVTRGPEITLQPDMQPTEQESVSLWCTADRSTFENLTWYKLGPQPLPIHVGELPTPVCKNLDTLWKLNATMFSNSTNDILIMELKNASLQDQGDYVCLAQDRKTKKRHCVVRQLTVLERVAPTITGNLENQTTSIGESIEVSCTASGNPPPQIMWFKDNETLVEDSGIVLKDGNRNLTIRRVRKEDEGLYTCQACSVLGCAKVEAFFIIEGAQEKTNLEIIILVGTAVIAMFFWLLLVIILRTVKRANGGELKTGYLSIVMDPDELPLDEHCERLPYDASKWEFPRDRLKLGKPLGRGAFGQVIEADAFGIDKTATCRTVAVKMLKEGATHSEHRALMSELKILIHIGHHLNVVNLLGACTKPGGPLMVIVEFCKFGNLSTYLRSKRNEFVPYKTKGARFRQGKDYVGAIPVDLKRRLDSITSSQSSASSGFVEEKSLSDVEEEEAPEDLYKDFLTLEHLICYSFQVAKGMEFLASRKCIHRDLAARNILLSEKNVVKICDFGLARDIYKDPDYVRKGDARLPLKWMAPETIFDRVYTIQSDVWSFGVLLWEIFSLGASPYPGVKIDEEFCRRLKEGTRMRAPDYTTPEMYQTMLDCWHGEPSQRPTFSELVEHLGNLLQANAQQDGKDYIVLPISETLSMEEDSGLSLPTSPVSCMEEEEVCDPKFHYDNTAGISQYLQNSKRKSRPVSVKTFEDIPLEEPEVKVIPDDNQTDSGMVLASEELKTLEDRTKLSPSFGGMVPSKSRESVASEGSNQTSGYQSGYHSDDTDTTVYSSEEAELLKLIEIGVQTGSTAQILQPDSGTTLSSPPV

Chain of Tyrosine-protein kinase HCK (Homo sapiens) (P08631 2-526 limits assumed): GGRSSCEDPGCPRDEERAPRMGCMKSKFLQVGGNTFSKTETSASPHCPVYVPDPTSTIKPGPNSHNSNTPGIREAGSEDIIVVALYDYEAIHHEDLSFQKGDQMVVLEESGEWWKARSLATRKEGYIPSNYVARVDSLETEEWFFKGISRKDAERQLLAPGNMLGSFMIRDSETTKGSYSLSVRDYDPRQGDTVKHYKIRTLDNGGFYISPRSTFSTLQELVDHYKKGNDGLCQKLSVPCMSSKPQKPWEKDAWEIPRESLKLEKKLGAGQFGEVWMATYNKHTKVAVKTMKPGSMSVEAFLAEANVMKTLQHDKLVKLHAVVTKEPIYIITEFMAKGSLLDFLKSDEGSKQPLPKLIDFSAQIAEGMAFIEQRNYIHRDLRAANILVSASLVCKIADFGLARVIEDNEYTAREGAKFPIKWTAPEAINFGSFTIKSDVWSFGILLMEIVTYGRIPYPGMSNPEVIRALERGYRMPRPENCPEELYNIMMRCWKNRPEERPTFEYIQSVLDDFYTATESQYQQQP
Chain of Serine/threonine-protein kinase MARK2 (Homo sapiens) (Q7KZI7 whole entry): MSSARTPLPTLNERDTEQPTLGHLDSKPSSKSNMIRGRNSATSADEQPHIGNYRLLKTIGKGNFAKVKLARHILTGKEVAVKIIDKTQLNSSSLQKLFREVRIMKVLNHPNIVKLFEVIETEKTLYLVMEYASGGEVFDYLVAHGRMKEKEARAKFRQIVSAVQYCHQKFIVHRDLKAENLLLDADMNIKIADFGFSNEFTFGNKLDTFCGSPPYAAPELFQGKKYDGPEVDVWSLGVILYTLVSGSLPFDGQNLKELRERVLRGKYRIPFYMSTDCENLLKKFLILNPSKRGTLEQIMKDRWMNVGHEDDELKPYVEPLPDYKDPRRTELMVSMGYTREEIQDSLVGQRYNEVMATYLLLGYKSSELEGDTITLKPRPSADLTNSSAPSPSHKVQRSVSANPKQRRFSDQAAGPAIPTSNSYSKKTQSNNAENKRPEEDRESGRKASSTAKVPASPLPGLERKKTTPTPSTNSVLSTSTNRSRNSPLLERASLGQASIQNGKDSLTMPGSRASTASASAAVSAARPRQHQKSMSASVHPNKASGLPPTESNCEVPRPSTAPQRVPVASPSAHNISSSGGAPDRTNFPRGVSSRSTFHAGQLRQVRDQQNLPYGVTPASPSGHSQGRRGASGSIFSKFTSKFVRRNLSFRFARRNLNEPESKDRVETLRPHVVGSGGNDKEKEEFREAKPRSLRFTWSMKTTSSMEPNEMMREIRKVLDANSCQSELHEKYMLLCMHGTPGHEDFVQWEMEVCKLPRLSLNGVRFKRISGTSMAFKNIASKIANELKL
Chain of Serine/threonine-protein kinase Nek3 (Homo sapiens) (P51956 whole entry): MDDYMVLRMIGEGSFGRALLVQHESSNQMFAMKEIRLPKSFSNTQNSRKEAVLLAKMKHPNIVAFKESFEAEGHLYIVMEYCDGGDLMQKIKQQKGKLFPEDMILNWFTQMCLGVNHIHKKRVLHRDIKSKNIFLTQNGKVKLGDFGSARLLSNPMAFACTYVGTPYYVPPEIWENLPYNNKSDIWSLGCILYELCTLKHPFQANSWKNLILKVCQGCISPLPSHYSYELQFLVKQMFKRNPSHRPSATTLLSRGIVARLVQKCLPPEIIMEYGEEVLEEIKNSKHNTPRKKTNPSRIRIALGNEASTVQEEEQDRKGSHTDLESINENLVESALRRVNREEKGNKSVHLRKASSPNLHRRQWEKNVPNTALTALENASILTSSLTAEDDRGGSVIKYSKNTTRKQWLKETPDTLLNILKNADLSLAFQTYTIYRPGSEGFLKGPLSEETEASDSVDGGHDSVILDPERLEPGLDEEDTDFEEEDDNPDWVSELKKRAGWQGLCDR
Chain of Mitogen-activated protein kinase 3 (Homo sapiens) (P27361 whole entry): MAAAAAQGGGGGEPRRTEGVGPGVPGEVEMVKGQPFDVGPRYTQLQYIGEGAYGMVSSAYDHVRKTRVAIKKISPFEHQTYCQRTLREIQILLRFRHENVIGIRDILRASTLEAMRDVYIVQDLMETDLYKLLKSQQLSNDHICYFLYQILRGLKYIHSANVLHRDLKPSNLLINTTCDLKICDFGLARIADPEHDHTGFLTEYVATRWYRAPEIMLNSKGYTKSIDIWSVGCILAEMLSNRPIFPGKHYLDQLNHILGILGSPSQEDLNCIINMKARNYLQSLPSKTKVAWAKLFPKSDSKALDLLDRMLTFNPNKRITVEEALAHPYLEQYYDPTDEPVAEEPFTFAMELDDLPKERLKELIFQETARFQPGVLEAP
Chain of Dual specificity tyrosine-phosphorylation-regulated kinase 1B (Homo sapiens) (Q9Y463 whole entry, looked up): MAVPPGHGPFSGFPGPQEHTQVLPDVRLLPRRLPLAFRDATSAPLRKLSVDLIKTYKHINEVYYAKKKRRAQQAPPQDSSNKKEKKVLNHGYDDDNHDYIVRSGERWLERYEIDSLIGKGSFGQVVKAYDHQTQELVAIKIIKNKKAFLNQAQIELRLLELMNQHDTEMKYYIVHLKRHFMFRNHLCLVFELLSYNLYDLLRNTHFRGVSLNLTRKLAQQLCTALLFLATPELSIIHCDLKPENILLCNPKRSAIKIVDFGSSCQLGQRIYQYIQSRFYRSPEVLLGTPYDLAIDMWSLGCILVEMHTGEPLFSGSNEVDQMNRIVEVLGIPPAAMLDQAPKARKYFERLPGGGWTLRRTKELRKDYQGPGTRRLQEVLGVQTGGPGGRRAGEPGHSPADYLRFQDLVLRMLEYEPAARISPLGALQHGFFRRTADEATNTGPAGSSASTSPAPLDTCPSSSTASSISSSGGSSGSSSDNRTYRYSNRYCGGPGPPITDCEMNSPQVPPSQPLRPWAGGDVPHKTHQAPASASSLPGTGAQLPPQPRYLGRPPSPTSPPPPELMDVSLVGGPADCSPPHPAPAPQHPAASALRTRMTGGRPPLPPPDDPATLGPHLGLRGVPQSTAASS
Chain of Serine/threonine-protein kinase 33 (Homo sapiens) (Q9BYT3 whole entry, looked up): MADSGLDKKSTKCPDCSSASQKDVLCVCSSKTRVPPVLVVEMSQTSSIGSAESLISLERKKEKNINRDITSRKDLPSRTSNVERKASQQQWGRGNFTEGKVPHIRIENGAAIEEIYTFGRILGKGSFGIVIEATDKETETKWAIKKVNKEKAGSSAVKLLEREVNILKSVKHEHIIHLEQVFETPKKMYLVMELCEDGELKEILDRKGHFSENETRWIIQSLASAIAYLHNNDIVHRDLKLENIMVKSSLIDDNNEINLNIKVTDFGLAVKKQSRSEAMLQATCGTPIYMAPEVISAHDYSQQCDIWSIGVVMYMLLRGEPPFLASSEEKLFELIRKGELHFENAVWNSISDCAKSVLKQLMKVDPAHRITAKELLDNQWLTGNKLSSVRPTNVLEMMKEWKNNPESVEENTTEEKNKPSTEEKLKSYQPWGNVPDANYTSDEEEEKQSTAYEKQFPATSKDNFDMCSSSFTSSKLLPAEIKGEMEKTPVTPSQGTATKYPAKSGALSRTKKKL

Which results are given for `CCc1ccc(-c2ccc3c(c2)-c2[nH]ncc2S(=O)(=O)N3C)cc1`?
Activity [1]: 91%; Activity [2]: 83%; Activity [3]: 87%; Activity [4]: 95%; Activity [5]: 74%; Activity [6]: 91%; Activity [7]: 102%; Activity [8]: 104%; Activity [9]: 101%; Activity [10]: 87%; Activity [11]: 95%; Activity [12]: 88%; Activity [13]: 97%; Activity [14]: 94%; Activity [15]: 91%; Activity [16]: 93%; Activity [17]: 100%; Activity [18]: 109%; Activity [19]: 89%; Activity [20]: 91%; Activity [21]: 95%; Activity [22]: 96%; Activity [23]: 90%; Activity [24]: 40%; Activity [25]: 98%; Activity [26]: 71%; Activity [27]: 98%; Activity [28]: 98%; Activity [29]: 90%; Activity [30]: 90%; Activity [31]: 86%
